Calls of active or inactive are those of the source.
Assays:
Assay type in all cases: functional
Staphylococcus aureus [1] = assay: Antibacterial activity against methicillin-resistant Staphylococcus aureus C7 measured after overnight incubation by broth double-dilution method
Summary of the method: (§1)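 MIC by broth double-dilution in liquid Mueller-Hinton medium. Values are reported in µg/mL.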

Staphylococcus aureus [2] = assay: Bacteriostatic activity against methicillin-resistant Staphylococcus aureus S22 at MIC measured up to 3 to 6 hrs by time kill analysis
Staphylococcus aureus [3] = assay: Antibacterial activity against methicillin-resistant Staphylococcus aureus NRS51 measured after overnight incubation by broth double-dilution method; summary of the method: as §1
Staphylococcus aureus [4] = assay: Antibacterial activity against methicillin-resistant Staphylococcus aureus ATCC 33591 measured after overnight incubation by broth double-dilution method; summary of the method: as §1
Staphylococcus aureus [5] = assay: Antibacterial activity against methicillin-resistant Staphylococcus aureus S22 using 1 10^6CFU/ml measured after overnight incubation by broth double-dilution method
Staphylococcus aureus [6] = assay: Antibacterial activity against methicillin-resistant Staphylococcus aureus NRS4 measured after overnight incubation by broth double-dilution method; summary of the method: as §1
Klebsiella pneumoniae = assay: Antibacterial activity against Klebsiella pneumoniae ATCC 27736 measured after overnight incubation by broth double-dilution method; summary of the method: as §1
Staphylococcus aureus [7] = assay: Antibacterial activity against methicillin-resistant Staphylococcus aureus USA600 measured after overnight incubation by broth double-dilution method; summary of the method: as §1
[8] = test system: Staphylococcus epidermidis; assay: Antibacterial activity against Staphylococcus epidermidis ATCC 35984 measured after overnight incubation by broth double-dilution method; conditions: RP62A
Summary of the method: (§2)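 MIC by broth double-dilution in Mueller-Hinton medium. Re-testing at the time-kill inoculum used 1×10^6 CFU/mL.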

Staphylococcus aureus [9] = assay: Antibacterial activity against methicillin-resistant Staphylococcus aureus G6 measured after overnight incubation by broth double-dilution method; summary of the method: as §1
Enterococcus faecalis [10] = assay: Antibacterial activity against Enterococcus faecalis ATCC 29212 measured after overnight incubation by broth double-dilution method; summary of the method: as §2
Staphylococcus aureus [11] = assay: Antibacterial activity against methicillin-resistant Staphylococcus aureus S22 measured after overnight incubation by broth double-dilution method; summary of the method: as §1
Staphylococcus aureus [12] = assay: Antibacterial activity against methicillin-resistant Staphylococcus aureus USA200 measured after overnight incubation by broth double-dilution method; summary of the method: as §1
Staphylococcus aureus [13] = assay: Antibacterial activity against methicillin-resistant Staphylococcus aureus USA100 measured after overnight incubation by broth double-dilution method; summary of the method: as §1
Staphylococcus aureus [14] = assay: Antibacterial activity against methicillin-resistant Staphylococcus aureus USA300 measured after overnight incubation by broth double-dilution method; summary of the method: as §1
Staphylococcus aureus [15] = assay: Antibacterial activity against methicillin-resistant Staphylococcus aureus S24 measured after overnight incubation by broth double-dilution method; summary of the method: as §1
Staphylococcus aureus [16] = assay: Antibacterial activity against methicillin-sensitive Staphylococcus aureus ATCC 6538 measured after overnight incubation by broth double-dilution method; summary of the method: as §1
Staphylococcus aureus [17] = assay: Antibacterial activity against methicillin-resistant Staphylococcus aureus BRS3 measured after overnight incubation by broth double-dilution method; summary of the method: as §1
Staphylococcus aureus [18] = assay: Antibacterial activity against methicillin-resistant Staphylococcus aureus C14 measured after overnight incubation by broth double-dilution method; summary of the method: as §1
Escherichia coli = assay: Antibacterial activity against Escherichia coli MC1061 measured after overnight incubation by broth double-dilution method; summary of the method: as §1
Staphylococcus aureus [19] = assay: Bacteriostatic activity against methicillin-resistant Staphylococcus aureus S22 at 0.5 times MIC measured up to 3 to 6 hrs by time kill analysis
Enterobacter cloacae = assay: Antibacterial activity against Enterobacter cloacae ATCC 13047 measured after overnight incubation by broth double-dilution method; conditions: subsp. cloacae ATCC 13047; summary of the method: as §1
Staphylococcus aureus [20] = assay: Antibacterial activity against methicillin-sensitive Staphylococcus aureus ATCC 25923 measured after overnight incubation by broth double-dilution method; summary of the method: as §1
Listeria monocytogenes = assay: Antibacterial activity against Listeria monocytogenes ATCC 19115 measured after overnight incubation by broth double-dilution method; summary of the method: as §2
Staphylococcus aureus [21] = assay: Antibacterial activity against methicillin-resistant Staphylococcus aureus S14 measured after overnight incubation by broth double-dilution method; summary of the method: as §1
Staphylococcus aureus [22] = assay: Antibacterial activity against methicillin-resistant Staphylococcus aureus C2 measured after overnight incubation by broth double-dilution method; summary of the method: as §1
Staphylococcus aureus [23] = assay: Antibacterial activity against methicillin-resistant Staphylococcus aureus C16 measured after overnight incubation by broth double-dilution method; summary of the method: as §1
Staphylococcus aureus [24] = assay: Antibacterial activity against methicillin-sensitive Staphylococcus aureus ATCC 29213 measured after overnight incubation by broth double-dilution method; summary of the method: as §1
Acinetobacter baumannii = assay: Antibacterial activity against Acinetobacter baumannii ATCC 19606 measured after overnight incubation by broth double-dilution method; summary of the method: as §2
Staphylococcus aureus [25] = assay: Antibacterial activity against methicillin-resistant Staphylococcus aureus G14 measured after overnight incubation by broth double-dilution method; summary of the method: as §1
Staphylococcus aureus [26] = assay: Antibacterial activity against methicillin-resistant Staphylococcus aureus 2 measured after overnight incubation by broth double-dilution method; summary of the method: as §1
Staphylococcus aureus [27] = assay: Antibacterial activity against methicillin-resistant Staphylococcus aureus NRS77 measured after overnight incubation by broth double-dilution method; summary of the method: as §1
[28] = test system: Staphylococcus epidermidis; assay: Antibacterial activity against Staphylococcus epidermidis ATCC 12228 measured after overnight incubation by broth double-dilution method; summary of the method: as §2
Staphylococcus aureus [29] = assay: Antibacterial activity against methicillin-resistant Staphylococcus aureus C1 measured after overnight incubation by broth double-dilution method; summary of the method: as §1
Pseudomonas aeruginosa = assay: Antibacterial activity against Pseudomonas aeruginosa ATCC 27853 measured after overnight incubation by broth double-dilution method; summary of the method: as §2
Enterococcus = assay: Antibacterial activity against Vancomycin-resistant Enterococcus measured after overnight incubation by broth double-dilution method; summary of the method: as §1
Enterococcus faecium = assay: Antibacterial activity against Enterococcus faecium BM4105-RF measured after overnight incubation by broth double-dilution method; summary of the method: as §1
Staphylococcus aureus [30] = assay: Antibacterial activity against methicillin-resistant Staphylococcus aureus G1 measured after overnight incubation by broth double-dilution method; summary of the method: as §1
Salmonella enterica = assay: Antibacterial activity against Salmonella enterica ATCC 14028 measured after overnight incubation by broth double-dilution method; summary of the method: as §2
[31] = test system: Mycolicibacterium smegmatis; assay: Antibacterial activity against Mycobacterium smegmatis MC2-155 measured after overnight incubation by broth double-dilution method; conditions: str. MC2 155; summary of the method: as §1
Staphylococcus aureus [32] = assay: Antibacterial activity against methicillin-resistant Staphylococcus aureus 1 measured after overnight incubation by broth double-dilution method; summary of the method: as §1
Enterococcus faecalis [33] = assay: Antibacterial activity against Enterococcus faecalis ATCC 49533 measured after overnight incubation by broth double-dilution method; summary of the method: as §2
Staphylococcus aureus [34] = assay: Antibacterial activity against methicillin-resistant Staphylococcus aureus S17 measured after overnight incubation by broth double-dilution method; summary of the method: as §1
Staphylococcus aureus [35] = assay: Antibacterial activity against methicillin-resistant Staphylococcus aureus G12 measured after overnight incubation by broth double-dilution method; summary of the method: as §1
Staphylococcus aureus [36] = assay: Antibacterial activity against methicillin-resistant Staphylococcus aureus C19 measured after overnight incubation by broth double-dilution method; summary of the method: as §1

NCC[C@H](O)C(=O)N[C@@H]1C[C@H](N)[C@@H](O[C@H]2O[C@H](CN)[C@@H](O)[C@H](O)[C@H]2O)[C@H](O)[C@H]1O[C@H]1O[C@H](CO)[C@@H](O)[C@H](N)[C@H]1O [AMIKACIN]
2 µg/mL: MIC (Staphylococcus aureus [16]) | MIC (Escherichia coli) | MIC (Staphylococcus aureus [22]) | MIC (Staphylococcus aureus [29])
15.6 µg/mL: MIC (Staphylococcus aureus [3]) | MIC [8] | MIC (Staphylococcus aureus [9]) | MIC (Staphylococcus aureus [35])
125 µg/mL: MIC (Enterococcus faecalis [10]) | MIC (Enterococcus faecium)
7.8 µg/mL: MIC (Staphylococcus aureus [1]) | MIC (Staphylococcus aureus [11]) | MIC (Staphylococcus aureus [21]) | MIC (Acinetobacter baumannii) | MIC (Salmonella enterica)
> 125 µg/mL: MIC (Enterococcus faecalis [33])
active: Activity (Staphylococcus aureus [2]) | Activity (Staphylococcus aureus [5]) | Activity (Staphylococcus aureus [19])
62.5 µg/mL: MIC (Staphylococcus aureus [7]) | MIC (Staphylococcus aureus [12]) | MIC (Staphylococcus aureus [13]) | MIC (Staphylococcus aureus [14]) | MIC (Staphylococcus aureus [17]) | MIC (Staphylococcus aureus [24]) | MIC (Enterococcus)
3.9 µg/mL: MIC (Listeria monocytogenes) | MIC (Staphylococcus aureus [26]) | MIC (Staphylococcus aureus [36])
≤ 0.25 µg/mL: MIC (Staphylococcus aureus [20]) | MIC [31]
0.5 µg/mL: MIC (Staphylococcus aureus [27])
31.3 µg/mL: MIC (Staphylococcus aureus [4]) | MIC (Staphylococcus aureus [6]) | MIC (Staphylococcus aureus [15]) | MIC (Staphylococcus aureus [18]) | MIC (Staphylococcus aureus [23]) | MIC (Staphylococcus aureus [25]) | MIC [28] | MIC (Pseudomonas aeruginosa) | MIC (Staphylococcus aureus [30]) | MIC (Staphylococcus aureus [32]) | MIC (Staphylococcus aureus [34])
1 µg/mL: MIC (Klebsiella pneumoniae) | MIC (Enterobacter cloacae)

Source: ChEMBL document CHEMBL3864121, “Development of ebsulfur analogues as potent antibacterials against methicillin-resistant Staphylococcus aureus” (Bioorg Med Chem, 2016)
